Bioassay records as filed in PubChem.
Most compounds without a hit are left out; they make up all but 1.4% or so of the library.
Casp6 inh = inhibitors of human caspase-6 | P55212 | 0.53% of 350,000 active | purified caspase-6, Z-VEID-R110 cleavage fluorescence | inhibition, % at 12.5 µM;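 active = mean inhibition across replicates at least about 35%, with every replicate also reaching that limit, limit read from the data; inconclusive = only one of the two criteria met; inactive = neither criterion met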;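 also: 0% = median of neutral control wells and 100% = no fluorescence left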
Target sequence (P55212 24-179 limits assumed): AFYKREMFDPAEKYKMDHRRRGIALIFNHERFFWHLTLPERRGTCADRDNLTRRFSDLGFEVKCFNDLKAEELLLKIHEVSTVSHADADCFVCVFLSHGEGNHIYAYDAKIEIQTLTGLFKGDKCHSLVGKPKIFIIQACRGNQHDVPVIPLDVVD
Target sequence (P55212 194-293 limits assumed): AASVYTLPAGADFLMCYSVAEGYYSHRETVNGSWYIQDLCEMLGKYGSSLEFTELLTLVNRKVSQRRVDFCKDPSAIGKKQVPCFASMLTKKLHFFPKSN
Vif imaging = HIV Vif inhibition; HEK293T cells, Vif self-association by quenched fluorescence, imaging, 24 h; inhibition, % at 7.49 µM; 0.35% of 340,000 active; in the data active = inhibition above about 50%, passing the limit was not always enough; inconclusive = no clear call, values can overlap the other calls; inactive = below about 31%
T cell HTS = T cell immune modulators affecting CD8 T cell-vesicle binding; 2C CD8+ T cell-vesicle binding, flow cytometry; active compounds read low; response (vesicle binding), % at 7 µM; 0.068% of 330,000 active; AID 2052;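 active = response, share of CD8 T cells binding vesicles, and their 90th percentile fluorescence all below set limits, cut at about 80% in these data, passing the limit was not always enough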;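 also: values below 100% mean blocked vesicle binding to the CD8+ T cells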
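material = purified 2C TCR transgenic mouse naive CD8+ T cells | controls = Unloaded micro-vesicles (low), QL9 vesicles with 0.7% DMSO (high) | detection = cytometric PE anti-B7-1 and Alexa647 anti-CD8 signals after 1% paraformaldehyde fixation | incubation = binding step 1.5 h, 37 °C, antibody labelling 20 min, ice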
Myeloid diff 2 = promotes myeloid progenitor differentiation. calls only at 10 µM. ER-HoxA9 myeloid progenitors, lysozyme-GFP differentiation, flow cytometry. AID 624256. 1% of 360,000 active;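 active = normalized GFP-positive differentiation at or above the plate's own cutoff, the solvent-only control mean plus 3 SD; inconclusive = no clear call, values can overlap the other calls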;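 also: cells exposed to compound for four days before flow analysis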
Myeloid diff CP1 = compounds promoting myeloid differentiation. shares compounds with Myeloid diff 2. ER-HoxA9 myeloid progenitors, GFP/Mac1 double-positive flow. calls only. 2% of 2,300 active. AID 651706;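 active = share of green or green-and-red cells above 9 and 9% in run 1 or 4 and 3% in run 2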
GFP autofluor = flagged as fluorescent in myeloid differentiation counter-screen. shares compounds with Myeloid diff 2. fluorescence response, % (concentration not given with the values). ER-HoxA9 myeloid progenitors, no estrogen, GFP autofluorescence flow cytometry; vehicle wells 0%, positive control 100%. 7.4% of 2,300 active. AID 651707;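 active = over 5% cells positive for green fluorescent reporter, or over 2% positive for both it and APC stain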;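 also: range taken on the double positive population between DMSO and positive control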
Numbers without * were called inactive; i = inactive; u = inconclusive; x = not tested or not shown; + = active, no number.

SMILES | Casp6 inh | Vif imaging | T cell HTS | Myeloid diff 2 | Myeloid diff CP1 | GFP autofluor
Cc1ccc(S(=O)(=O)N2C[C@@H]3CCCC[C@@H]3[C@@H](C)[C@H]2c2cn(Cc3ccccc3)c3ncccc23)cc1 | -2 | -5 | x | i | i | 0
COc1cc(NC(=O)c2cccc3c(-c4cnn(C)c4)coc23)cc(OC)c1OC | -1 | -10 | x | + | i | 26*
Cc1cccc(Nc2nc(NCC3CCCO3)nc(N)c2[N+](=O)[O-])c1 (centres undefined) | -5 | -3 | 115 | + | i | 0
Cc1nc2ncccn2c1-c1csc(NCc2ccco2)n1 | x | 4 | 230 | + | x | x
Cc1ccc(S(=O)(=O)NCCC(=O)Nc2ccc3c(c2)OCO3)cc1 | x | 2 | 168 | i | i | 1
CCOc1ccccc1NC(=O)CCNS(=O)(=O)c1ccccc1 | -1 | 7 | 244 | + | i | 0
O=C1C=C(Nc2ccccc2C(=O)O)c2ccccc2C1=O | 89* | -4 | 362 | i | x | x
O=C1CS/C(=N/N=C/c2ccccc2)N1c1ccc(O)cc1 | -1 | -3 | 491 | i | x | x
Cc1cccn2cc(COc3ccc(-c4ccccc4)cc3)nc12 | -5 | -9 | x | + | + | 1
COc1ccc(NS(=O)(=O)c2cccc(C(=O)NNC(=O)COc3ccccc3)c2)cc1 | 6 | 14 | 426 | + | i | 0
O=C(CSc1nc2ccccc2[nH]1)c1c[nH]c2ccccc12 | -1 | -2 | 257 | i | x | x
COc1ccc2nc(N3C(=O)/C(=C/c4ccccc4)NC3=S)sc2c1 | -1 | -2 | 265 | i | i | 7.0*
CC(C)c1nnc(NC(=O)Cn2nc(-c3ccc4c(c3)OCCO4)ccc2=O)s1 | x | -5 | 193 | + | i | 0
Fc1ccc(-c2cc(-c3nnc4n3CCCCC4)c3ccccc3n2)cc1 | 2 | 1 | 234 | i | x | x
Cc1ccc(S(=O)(=O)N(CC(=O)N(C)C)c2cccc([N+](=O)[O-])c2)cc1 | -2 | 2 | 333 | + | i | 0
COC(=O)c1c(C)[nH]c(C(=O)/C=C/c2ccc(C)cc2)c1C | -3 | -5 | 509 | i | x | x
CC1CCCCN1C(=O)c1ccc(S(=O)(=O)N2CCCCC2C)cc1 (centres undefined) | x | -7 | 142 | i | x | x
CN(c1ccc(OCC(=O)Nc2ccc(S(N)(=O)=O)cc2)cc1)S(=O)(=O)c1ccc(F)cc1 | 5 | 0 | x | i | x | x
COc1ccc(NC(=O)N[C@H]2CC[C@H](CCn3cc(C4(O)CCCC4)nn3)O[C@H]2CO)cc1 | 2 | x | x | x | x | x
Nc1cccc(C#Cc2ccc3c(c2)C(=O)/C(=C/c2ccsc2)O3)c1 | -2 | 9 | 208 | i | i | 0
O=C(C[C@H]1CC[C@H](NC(=O)c2ccncc2)[C@H](CO)O1)NCc1ccncn1 | 0 | x | x | x | x | x
CCCNC(=O)N(C)C[C@H]1Oc2ncc(-c3ccncc3)cc2C(=O)N([C@H](C)CO)C[C@H]1C | 3 | x | x | x | x | x
Nc1nc(SCc2ccccc2)c2ncn(C3CCCCC3)c2n1 | -5 | -8 | x | i | x | x
Nc1nc2ccc([N+](=O)[O-])cc2[nH]1 | -3 | -4 | 113 | i | x | x
COc1ccc(C2SCC(=O)N2c2c(C)n(C)n(-c3ccccc3)c2=O)cc1OC (centres undefined) | x | 5 | 332 | + | i | 0
SMILES | Casp6 inh | Vif imaging | T cell HTS | Myeloid diff 2 | Myeloid diff CP1 | GFP autofluor
CC1CCN(Cc2ccc(-c3nnn(CC(=O)Nc4ccccc4Cl)n3)cc2)CC1 | -1 | 0 | 252 | + | i | 0
CCc1cc(/C(Cc2ccc3ccccc3n2)=N\O)c(O)cc1O | x | -2 | 508 | i | x | x
COc1ccc(C(=O)N/N=C/c2ccccn2)cc1OC | 5 | -4 | 151 | i | x | x
O=C(COC(=O)c1ccc(NS(=O)(=O)c2cccs2)cc1O)NCc1ccccc1 | 4 | -3 | 105 | i | i | 0
C[C@@H]1CN([C@H](C)CO)C(=O)c2cc(NC(=O)Nc3ccc4c(c3)OCO4)ccc2O[C@@H](C)CCCCO[C@H]1CN(C)Cc1ccc(Cl)c(Cl)c1 | 1 | x | x | x | x | x
O=C1CC(N2CCN(c3ccccc3)CC2)C(=O)N1c1cccc(Cl)c1 (centres undefined) | 1 | -3 | 144 | i | x | x
O=C(C[C@H]1CC[C@H]2[C@@H](COC[C@@H](O)CN2C(=O)c2ccccc2F)O1)N1CCCCC1 | -2 | x | x | x | x | x
O=C(Nc1nccs1)c1ccc(-c2ccc([N+](=O)[O-])cc2)o1 | 0 | 80* | 443 | + | i | 0
CCS(=O)(=O)c1nc(S(=O)(=O)c2ccc(Cl)cc2)c(N2CCOCC2)s1 | 38* | 6 | 252 | i | i | 0
Cc1nnc2ccc(-c3cccc(NS(=O)(=O)c4ccccc4[N+](=O)[O-])c3)nn12 | -3 | u | 490 | i | x | x
CC(=O)N1N=C(c2ccc(Cl)cc2)OC1c1ccc(C(C)C)cc1 (centres undefined) | x | x | 524 | i | i | 1
COc1ccccc1NC(=O)N(C)C[C@H]1Oc2ncc(C#CC(C)C)cc2C(=O)N([C@@H](C)CO)C[C@@H]1C | 1 | x | x | x | x | x
Cc1c(N=C2NN=C(c3c[nH]c4ccccc34)CS2)c(=O)n(-c2ccccc2)n1C | -2 | -13 | 278 | + | i | 5
CCCN1C(=O)c2cccc3c(N4CCCCC4)ccc(c23)C1=O | x | 7 | 348 | + | i | 1
O=C(Cc1ccc(-n2c(=O)[nH]c3ccsc3c2=O)cc1)N1CCN(c2ccc(Cl)cc2)CC1 | x | 6 | i | + | x | x
Cc1ccc(S(=O)(=O)N2CCCCC2)cc1NC(=O)c1cncc(Br)c1 | 4 | x | x | i | x | x
O=C(O)[C@@H]1Cc2ccccc2N1 | 1 | 1 | 328 | + | i | 5.4*
COCC(=O)Nc1ccc2c(c1)OC[C@@H](C)N(CCC(F)(F)F)C[C@@H](C)[C@H](OC)CN(C)C2=O | 2 | x | x | x | x | x
CC(C)NC(=O)Nc1ccc2c(c1)C(=O)N([C@H](C)CO)C[C@H](C)[C@H](CN(C)Cc1ccc(-c3ccccc3)cc1)O2 | 0 | x | x | x | x | x
CC(=O)Nc1ccc(OCC(O)Cn2c3ccccc3c3ccccc32)cc1 (centres undefined) | x | -6 | 191 | i | i | 8.5*
CSc1nc2ccc(NC(=O)C3CC(=O)N(Cc4ccccc4)C3)cc2s1 (centres undefined) | x | -1 | 580 | + | x | x
C/C(=N\NC(=O)CNc1ccc(F)cc1)c1cc2ccccc2o1 | 1 | -3 | 139 | + | i | 0
